RGS4 block = human RGS4 inhibition. AID 463165. P49798. actives 0.45% (n = 310,000). B-score at 10 µM. HEK293 M3R/RGS4 inducible, Fluo-4 calcium flux; hits give high values; triggered by carbachol at its EC20;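 active means B-score, a plate-corrected calcium signal, over three deviations above library mean, with baseline fluorescence within five deviations of library mean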;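 further: RGS4 expression induced by doxycycline in cells with stable M3 receptor; B-score is computed from the integrated fluorescence ratio over baseline after carbachol; higher B-score means a larger calcium signal and so more RGS4 inhibition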
Target sequence (P49798 whole entry, looked up): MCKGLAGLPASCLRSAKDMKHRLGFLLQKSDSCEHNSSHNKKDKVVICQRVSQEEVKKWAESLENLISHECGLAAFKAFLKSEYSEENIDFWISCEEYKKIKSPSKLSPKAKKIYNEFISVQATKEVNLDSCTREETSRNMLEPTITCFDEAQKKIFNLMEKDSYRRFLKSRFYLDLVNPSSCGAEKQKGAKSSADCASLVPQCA
MrgX1 allo act = allosterically activates human MrgX1 receptor signaling; B-score at 10 µM; actives 0.63% (n = 310,000); Q96LB2; MrgX1-HEK293, Fluo-4 calcium flux, FDSS; hits give high values; AID 588675;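 active means plate-corrected calcium response at least 3 library SD above typical, normal starting fluorescence, not activating the receptor alone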;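 further: compound read alongside a low EC10 to EC30 dose of BAM8-22 agonist; peak minus trough fluorescence over baseline measured at the second addition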
Target sequence (Q96LB2 whole entry, looked up): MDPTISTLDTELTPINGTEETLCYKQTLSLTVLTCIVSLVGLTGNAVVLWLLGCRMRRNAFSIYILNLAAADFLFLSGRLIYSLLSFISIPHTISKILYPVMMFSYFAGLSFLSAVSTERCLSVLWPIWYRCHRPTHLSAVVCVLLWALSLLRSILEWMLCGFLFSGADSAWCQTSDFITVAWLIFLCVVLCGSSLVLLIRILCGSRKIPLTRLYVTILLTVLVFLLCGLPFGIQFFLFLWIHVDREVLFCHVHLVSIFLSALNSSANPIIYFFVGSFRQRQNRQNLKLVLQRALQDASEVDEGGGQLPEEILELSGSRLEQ
MrgX1 ag = activates human MrgX1 receptor signaling | Q96LB2 | MrgX1-HEK293 cells, Fluo-4 calcium fluorescence, agonist mode; hits give high values | B-score at 10 µM | actives 0.44% (n = 310,000);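 active means calcium response B-score plate-corrected fluorescence ratio at least 3 library SD, with starting fluorescence B-score inside 5 SD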
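Test system: Stable human MrgX1 HEK293 cell line | Schedule: Overnight plating before 1 h dye loading | Read-out basis: Baseline-normalised fluorescence change ratio, B-scored | Detection: Kinetic calcium dye fluorescence, Fluo-4 NW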
RGS4 pot = RGS4 potentiation or activation | AID 463111 | B-score at 10 µM | HEK293 M3R/inducible RGS4, carbachol calcium flux Fluo4; hits give low values | actives 0.92% (n = 310,000);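 active means B-score of the integrated calcium signal more than 4 SD below the library mean, with starting fluorescence not abnormally high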;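 further: negative B-score means reduced calcium response which marks RGS4 activation or potentiation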
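test system = HEK293 cells with stable M3R and inducible RGS4 | schedule = recording 10 s baseline at 1 Hz, 100 s post-agonist | technique = Fluo4-AM (2 µM) calcium-flux fluorescence, kinetic read | measure = Agonist-evoked peak-minus-minimum fluorescence over baseline, integrated ratio, B score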
MrgX1 antag = antagonists of human MrgX1 receptor. actives 1.3% (n = 310,000). MRGX1-HEK293 calcium flux, Fluo-4, BAM8-22 antagonism; hits give low values. B-score at 10 µM. Q96LB2. AID 588676;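 active means calcium-response B-score plate-corrected more than 3 library SD below zero, starting fluorescence within 5 deviations, no agonist response on first addition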;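 further: peak minus trough fluorescence over baseline after final BAM8-22 challenge near maximal dose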
MrgX1 PAM conf = human MrgX1 positive allosteric modulation, re-confirmation. shares compounds with MrgX1 allo act. MrgX1-HEK293, Fluo-4 calcium fluorescence, FDSS. activation (ratio percentage), % at 10 µM. actives 13% (n = 1,200). AID 602413;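 active means ratio at least 3 SD above the weak peptide control, stable starting fluorescence, no direct agonism earlier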;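 further: compound followed by low BAM8-22 agonist challenge near EC20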
MrgX1 ant reconf = reconfirmed antagonist of human MrgX1 receptor signaling; remaining BAM8-22 calcium response % of control (hits give low values), % at 10 µM; shares compounds with MrgX1 antag; MrgX1-HEK293, BAM8-22 calcium flux, Fluo-4; hits give low values; AID 602420; actives 19% (n = 2,300);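 active means remaining agonist calcium response no higher than 100% minus 3 SD of agonist-only control wells, with starting fluorescence near control levels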;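 further: agonist BAM8-22 given at a near maximal EC90 to ECmax level; peak minus minimum fluorescence divided by baseline after agonist addition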
HEK293 Ca flux = MrgX1 antagonist counter-screen hit in parental HEK293 cells. fluorescence ratio F(max-min)/F0 at 10 µM. AID 624111. shares compounds with MrgX1 antag. actives 2% (n = 4,000). Fluo-4 calcium fluorescence, FDSS;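 active means duplicate-averaged calcium fluorescence ratio at least three times the standard deviation of buffer wells, a nonspecific response in parental cells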
HEK293 Ca counter = counter-screen for MrgX1 allosteric activators: effect in parental HEK293 cells | actives 0.4% (n = 4,000) | fluorescence ratio F(max-min)/F0 at 10 µM | parental HEK293 calcium flux, Fluo-4 fluorescence ratio; hits give high values | AID 624114 | shares compounds with MrgX1 antag;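 active means calcium fluorescence ratio, averaged over duplicates, at least 3 SD of the buffer-well ratio, meaning a nonspecific response in receptor-free cells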;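 further: untransfected parental HEK293 lacking MrgX1 used as counterscreen for MrgX1 allosteric activators; fluorescence change taken during the second addition on a kinetic imager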
HEK293 Ca cntr2 = activity in parental HEK293 cells lacking MrgX1 receptor | shares compounds with MrgX1 antag | Fluo-4 calcium fluorescence (FDSS); hits give high values | fluorescence ratio F(max-min)/F0 at 10 µM | actives 8.7% (n = 4,000) | AID 624115;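 active means calcium fluorescence ratio at least three times the spread of buffer wells, meaning a non-specific response in parental cells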
Numbers without * were called inactive; i = inactive; / = no result given; ! = a repeat was not active. Most compounds without a hit are left out; they make up all but 3.5% or so of the library.

SMILES | RGS4 block | MrgX1 allo act | MrgX1 ag | RGS4 pot | MrgX1 antag | MrgX1 ant reconf | HEK293 Ca flux | HEK293 Ca counter | HEK293 Ca cntr2 | others
Cc1cc(OC(C)C(=O)NCC(O)c2ccccc2)c2c3c(c(=O)oc2c1)CCCC3 (stereo not drawn) | i | i | i | i | i | / | / | / | /
Fc1ccccc1CNC1CN2CCC1CC2 (stereo not drawn) | i | i | i | i | i | / | / | / | /
O=C(c1ccc2c3c(cccc13)CC2)C1CCCN(Cc2ncc[nH]2)C1 (stereo not drawn) | i | i | i | i | -4.7* | i | i | i | i
CCN(CC)P(c1n(C)cc[n+]1C)N(CC)CC | i | i | i | i | i | / | / | / | /
NC(=O)c1cn(C2OC(CO)C(O)C2O)c2ncnc(N)c12 (stereo not drawn) | i | i | i | i | i | / | / | / | /
CN1CCc2nc(SCc3cccc(Br)c3)c(C#N)cc2C1 | i | i | i | i | -4.7* | i | i | i | i
CN(C)c1ccc(C2C3C=CC(C3)C2(C#N)C(=O)O)c(Br)c1 (stereo not drawn) | i | i | i | i | i | / | / | / | /
C=CCN1CCc2cccc3c2[C@H]1Cc1ccc(O)c(O)c1-3 | i | 8.1* | i | i | i | / | i | i | i | MrgX1 PAM conf=i
O=C(CN1CC(c2ccccc2)CC1=O)Nc1ccc(F)cc1 (stereo not drawn) | i | i | i | i | -10* | i | i | i | i
CCc1nc2ccccc2c(=O)n1-c1ccccc1[N+](=O)[O-] | i | i | i | i | i | / | / | / | /
CC1(C)CN=C(NCc2ccccc2)S1 | i | 6.4* | i | i | i | / | i | i | i | MrgX1 PAM conf=i
COc1ccc(N2C(=O)/C(=C/c3ccc(N(C)C)o3)C(=O)NC2=S)cc1 | i | i | i | i | i | / | / | / | /
Cc1cc(N2C(=O)CC(N3CCC(n4c(=O)[nH]c5ccccc54)CC3)C2=O)no1 (stereo not drawn) | i | i | i | i | -5.4* | i | i | i | i
COc1ccc(C(=O)c2nc3ccccc3n2C(C)C)cc1 | i | 6.5* | i | i | i | / | i | i | i | MrgX1 PAM conf=i
COC(=O)C1=C(c2ccccc2)C[C@@H]2CC[C@H]1N2C(=O)NCCS(C)=O (stereo partly drawn) | i | i | i | i | i | / | / | / | /
CCOC(=O)c1ccc(NC(=O)N2C[C@@H]3C[C@@H](C2)c2cccc(=O)n2C3)cc1 | i | i | i | i | i | / | / | / | /
C=CCN1C(=O)/C(=C\c2ccc(N3CCOCC3)o2)C(=O)NC1=S | i | i | i | i | i | / | / | / | /
COC(=O)C1=C(c2ccc(S(C)(=O)=O)cc2)C[C@@H]2CC[C@H]1N2C(=O)NCC1CC1 | i | i | i | i | -9.4* | i | i | i | i
C=CCN1C(=O)NC(=O)C(Cc2ccc(OC)c(OC)c2)C1=O (stereo not drawn) | i | i | i | i | -4.8* | i | i | i | i
CCCCCn1c(=O)c(C(=O)NCc2ccc(Cl)cc2)c(O)c2ccccc21 | i | 8.8* | i | i | i | / | i | 49* | i | MrgX1 PAM conf=i
CCOC(=O)c1c(NC(=O)C(c2ccccc2)c2ccccc2)sc2c1C1CCN2CC1 | i | i | i | i | i | / | / | / | /
COc1cccc(OCC(=O)N2CCN(C)CC2)c1 | i | i | i | i | i | / | / | / | /
CCC1=Nc2cc(C(=O)N3CCC4(CC3)OCCO4)ccc2Sc2ccc(Br)cc21 | i | i | i | i | i | / | / | / | /
CC(C)CCP(=O)(O)c1ccccc1 | i | i | i | i | i | / | / | / | /
O=C(C[N+]12CCC(CC1)C(CO)C2)c1ccc(Br)cc1 (stereo not drawn) | i | i | i | i | i | / | / | / | /
SMILES | RGS4 block | MrgX1 allo act | MrgX1 ag | RGS4 pot | MrgX1 antag | MrgX1 ant reconf | HEK293 Ca flux | HEK293 Ca counter | HEK293 Ca cntr2 | others
CCOc1ccc(N2C(=O)CC(=O)NC2=O)cc1 | i | i | i | i | i | / | / | / | /
Cc1nnc(SCc2nc3ccccc3c(=O)n2-c2ccccc2Cl)n1N | i | i | i | i | -8.2* | 82%* | i | i | i
CCN1CCN(S(=O)(=O)c2ccc(Cl)c(C(=O)Nc3ccc(C(=O)N(CC)CC)cc3)c2)CC1 | i | i | i | i | i | / | / | / | /
CCOc1cc2c(cc1OCC)-n1cccc1C(c1ccc(OC(F)F)cc1)NC2 (stereo not drawn) | i | i | i | i | -10* | 42%* | i | i | i
Ic1ccccc1CN[C@@H]1C2CCN(CC2)[C@@H]1C(c1ccccc1)c1ccccc1 | / | i | i | / | -15* | 5.6%* | i | i | i
CCc1ccc(-n2c(O)c(/C=N/N3CCCCC3c3cccnc3)c(=O)[nH]c2=O)cc1 (stereo not drawn) | i | i | i | i | -11* | i | i | i | i
CN1C(=O)/C(=C\c2ccc(N3CCCCCC3)cc2)C(=O)NC1=S | i | i | i | i | i | / | / | / | /
COc1ccc(C(=O)C2CCCN(CCO)C2)c(C)c1 (stereo not drawn) | i | i | i | i | i | / | / | / | /
CCN1C(=O)CC(c2cccnc2)=Nc2ccccc21 | i | 6.4* | i | i | i | / | i | i | i | MrgX1 PAM conf=i
C=CCN1C(=O)C2(C(C(=O)OCC)=C(N)Oc3ccccc32)c2c1c1ccccc1oc2=O (stereo not drawn) | i | 24* | i | i | i | / | i | i | i | MrgX1 PAM conf=33%*
COc1cccc(C2(C#N)CCN(C)CC2)c1 | i | 6.5* | i | i | i | / | i | i | i | MrgX1 PAM conf=i
O=C1CC(c2cccnc2)=NN1c1ccc(Cl)cc1Cl | i | i | i | i | i | / | / | / | /
